Source: ChEMBL document CHEMBL1817613, “Antitumor actinopyranones produced by Streptomyces albus POR-04-15-053 isolated from a marine sediment” (J Nat Prod, 2011)
Where a name gives a salt, the structure may show the parent alone. Calls of active or inactive are those of the source. No cut-off for these calls is given here.

What was measured:
MDA-MB-231 = test: Antitumor activity against human MDA-MB-231 cells after 72 hrs by SRB assay; type: functional; conditions: MDA-MB-231, 72 h
Procedure, shortened: (§1)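 Cells kept in RPMI with 10% fetal calf serum, 2 mM L-glutamine, penicillin/streptomycin, 37 °C, 5% CO2. Triplicate cultures exposed 72 h to 10 concentrations from 10 to 0.0026 μg/mL. Fixed in 1% glutaraldehyde, stained with 0.4% SRB for 30 min, dye extracted in 10 mM Trizma base, absorbance at 490 nm. Doxorubicin positive control. GI50, TGI and LC50 interpolated from nonlinear-regression dose-response curves (mean ± SD).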

HT-29 = test: Antitumor activity against human HT-29 cells after 72 hrs by SRB assay; type: functional; conditions: HT-29, 72 h; procedure, shortened: as §1
A549 = test: Antitumor activity against human A549 cells after 72 hrs by SRB assay; type: functional; conditions: A549, 72 h; for CC50: read-out: LC50 (the source's name); procedure, shortened: as §1
[1] = biological target: T1, Epidermal growth factor receptor (Homo sapiens, UniProt P00533); test: Inhibition of EGFR-induced AP1 activation in human HeLa cells preincubated for 1 hr prior to EGF stimulation by luciferase reporter gene assay; type: cell-based
[2] = biological target: T1, Epidermal growth factor receptor; test: Inhibition of EGFR autophosphorylation in human HeLa cells preincubated for 30 mins prior to EGF stimulation by Western blotting; type: cell-based
Procedure, shortened: (§2)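 Cells preincubated 30 min with vehicle, AG1478 or compound, then treated with EGF for 10 min. Lysed on ice 15 min in Tris-HCl pH 7.5/NaCl/NP-40/EDTA buffer with protease inhibitors, cleared at 14000g for 30 min at 4 °C. Equal extract amounts run on SDS-PAGE and blotted to PVDF. Probed for phospho-EGFR, phospho-ERK and phospho-JNK, then reprobed for total ERK and JNK.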

[3] = biological target: T1, Epidermal growth factor receptor; test: Inhibition of EGFR-induced ERK phosphorylation in human HeLa cells preincubated for 30 mins prior to EGF stimulation by Western blotting; type: cell-based; procedure, shortened: as §2
[4] = biological target: T1, Epidermal growth factor receptor; test: Inhibition of EGFR-induced ERK phosphorylation in human HeLa cells preincubated for 4 hrs prior to EGF stimulation by Western blotting; type: cell-based
Procedure, shortened: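 Cells preincubated 4 h with vehicle, AG1478 or compound before a 10 min EGF treatment. Lysates cleared at 14000g for 30 min at 4 °C, resolved by SDS-PAGE and blotted to PVDF. Probed for phospho-ERK and reprobed for total ERK.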

HeLa [5] = test: Effect on total ERK2 level in human HeLa cells preincubated for 30 mins prior to EGF stimulation by Western blotting; type: functional, cell-based; procedure, shortened: as §2
HeLa [6] = test: Effect on total JNK1 level in human HeLa cells preincubated for 30 mins prior to EGF stimulation by Western blotting; type: functional, cell-based; procedure, shortened: as §2
[7] = biological target: beta-catenin (Homo sapiens); test: Inhibition of beta-catenin activation in human SW480 cells by luciferase reporter gene assay
[8] = biological target: HIF-1alpha (Homo sapiens); test: Inhibition of HIF1alpha activation in human HeLa cells stimulated with deferoxamine by luciferase reporter gene assay
[9] = biological target: T1, Epidermal growth factor receptor; test: Inhibition of EGFR-induced JNK1 phosphorylation in human HeLa cells preincubated for 30 mins prior to EGF stimulation by Western blotting; type: cell-based; procedure, shortened: as §2

T1 sequence (P00533 whole entry): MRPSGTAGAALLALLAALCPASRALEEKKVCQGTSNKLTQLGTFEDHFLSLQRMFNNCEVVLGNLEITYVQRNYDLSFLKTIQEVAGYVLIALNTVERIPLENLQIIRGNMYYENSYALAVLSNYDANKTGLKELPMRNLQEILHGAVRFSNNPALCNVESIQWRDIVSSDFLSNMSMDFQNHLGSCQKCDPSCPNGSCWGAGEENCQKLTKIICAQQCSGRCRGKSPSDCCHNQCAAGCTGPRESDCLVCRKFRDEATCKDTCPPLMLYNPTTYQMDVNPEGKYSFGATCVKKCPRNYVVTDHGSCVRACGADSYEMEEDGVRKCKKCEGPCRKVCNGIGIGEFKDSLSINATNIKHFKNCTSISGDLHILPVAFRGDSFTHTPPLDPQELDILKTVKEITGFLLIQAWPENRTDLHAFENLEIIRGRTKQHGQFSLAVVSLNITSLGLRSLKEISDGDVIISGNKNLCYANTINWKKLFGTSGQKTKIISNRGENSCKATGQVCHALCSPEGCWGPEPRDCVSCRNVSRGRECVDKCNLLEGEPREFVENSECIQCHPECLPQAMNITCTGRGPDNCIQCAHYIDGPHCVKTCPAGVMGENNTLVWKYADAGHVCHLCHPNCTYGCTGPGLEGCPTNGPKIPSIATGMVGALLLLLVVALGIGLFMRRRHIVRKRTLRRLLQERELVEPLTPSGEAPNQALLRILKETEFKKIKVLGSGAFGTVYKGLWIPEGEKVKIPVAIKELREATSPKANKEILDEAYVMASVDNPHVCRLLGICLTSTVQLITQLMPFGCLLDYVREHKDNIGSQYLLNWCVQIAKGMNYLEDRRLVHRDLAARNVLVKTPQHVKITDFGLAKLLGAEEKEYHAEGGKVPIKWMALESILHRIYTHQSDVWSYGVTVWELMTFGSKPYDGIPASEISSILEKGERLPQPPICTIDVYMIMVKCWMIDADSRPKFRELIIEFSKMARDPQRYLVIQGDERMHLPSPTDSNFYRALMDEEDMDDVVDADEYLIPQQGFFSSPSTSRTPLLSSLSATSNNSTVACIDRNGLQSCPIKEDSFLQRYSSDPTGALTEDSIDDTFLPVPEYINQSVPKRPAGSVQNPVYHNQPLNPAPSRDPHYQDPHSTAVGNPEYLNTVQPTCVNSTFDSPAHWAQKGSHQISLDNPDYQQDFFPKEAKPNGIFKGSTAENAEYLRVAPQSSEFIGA

SMILES	GI50 (MDA-MB-231)	LC50 (concentration killing 50% of cells) (MDA-MB-231)	TGI (MDA-MB-231)	GI50 (HT-29)	LC50 (HT-29)	TGI (HT-29)	GI50 (A549)	TGI (A549)	CC50 (A549)	IC50 [1]	inhibition [2]	inhibition [3]	inhibition [4]	Activity (HeLa [5])	Activity (HeLa [6])	IC50 [7]	IC50 [8]	inhibition [9]
C/C=C(\C)[C@H](O)[C@H](C)/C=C(C)/C=C/CC(C)/C=C/c1oc(OC)c(C)c(=O)c1C (some centres not stated)	10500 nM	> 22000 nM	> 22000 nM	10800 nM	11500 nM	10800 nM	5000 nM	13500 nM	> 22000 nM	< 7 nM	inactive	Active	Active	inactive	inactive	660 nM	470 nM	
C/C=C(\C)C(O[C@@H]1O[C@H](CO)[C@@H](O)[C@H](O)[C@H]1O)C(C)/C=C(C)/C=C/CC(C)/C=C/c1oc(OC)c(CC)c(=O)c1C (some centres not stated)	240 nM	820 nM	430 nM	380 nM	4680 nM	1230 nM	280 nM	520 nM	1080 nM									
COc1cccc2c1C(=O)c1c(O)c3c(c(O)c1C2=O)C[C@@](O)(C(=O)CO)C[C@@H]3O[C@H]1C[C@H](N)[C@H](O)[C@H](C)O1 [DOXORUBICIN HYDROCHLORIDE]	90 nM		180 nM	150 nM		180 nM	60 nM	200 nM	590 nM									
C/C=C(\C)C(O[C@@H]1O[C@H](CO)[C@@H](O)[C@H](O)[C@H]1O)C(C)/C=C(C)/C=C/CC(C)/C=C/c1oc(OC)c(C)c(=O)c1C (some centres not stated)	500 nM	1010 nM	690 nM		240 nM		530 nM	760 nM	1160 nM	160 nM	inactive	inactive		inactive	inactive	170 nM	60 nM	
C/C=C(\C)C(O)C(C)/C=C(C)/C=C/CC(C)/C=C/c1oc(OC)c(CC)c(=O)c1C (configuration not stated)	> 22000 nM	> 22000 nM	> 22000 nM	21500 nM	> 22000 nM	> 22000 nM	18600 nM	> 22000 nM	> 22000 nM		inactive	inactive		inactive	inactive			Active
COc1cc2ncnc(Nc3cccc(Cl)c3)c2cc1OC											Active							
